These results are taken from ChEMBL document CHEMBL3046867, “Bioactive ryanoids from nucleophilic additions to 4,12-seco-4,12-dioxoryanodine” (J Med Chem, 1993).

pIC50: −log10 of the molar value.

Data set [1] in a line: Toxicity in ip dosed Mus musculus albino Swiss-Webster (mouse) […]. It counts as organism-based. As to conditions: in vivo. The essentials: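 Male albino Swiss-Webster mice, 18–22 g; ryanoid given ip in methoxytriglycol (50 μL); mortality read at 24 h.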
The target in a further data set is Ryanodine receptor 3 (Mus musculus, UniProt A2AGL3). The data set is described as follows: Binding affinity to ryanodine receptor in Mus musculus albino Swiss-Webster (mouse) brain.
Sequence of Ryanodine receptor 3 (A2AGL3 whole entry): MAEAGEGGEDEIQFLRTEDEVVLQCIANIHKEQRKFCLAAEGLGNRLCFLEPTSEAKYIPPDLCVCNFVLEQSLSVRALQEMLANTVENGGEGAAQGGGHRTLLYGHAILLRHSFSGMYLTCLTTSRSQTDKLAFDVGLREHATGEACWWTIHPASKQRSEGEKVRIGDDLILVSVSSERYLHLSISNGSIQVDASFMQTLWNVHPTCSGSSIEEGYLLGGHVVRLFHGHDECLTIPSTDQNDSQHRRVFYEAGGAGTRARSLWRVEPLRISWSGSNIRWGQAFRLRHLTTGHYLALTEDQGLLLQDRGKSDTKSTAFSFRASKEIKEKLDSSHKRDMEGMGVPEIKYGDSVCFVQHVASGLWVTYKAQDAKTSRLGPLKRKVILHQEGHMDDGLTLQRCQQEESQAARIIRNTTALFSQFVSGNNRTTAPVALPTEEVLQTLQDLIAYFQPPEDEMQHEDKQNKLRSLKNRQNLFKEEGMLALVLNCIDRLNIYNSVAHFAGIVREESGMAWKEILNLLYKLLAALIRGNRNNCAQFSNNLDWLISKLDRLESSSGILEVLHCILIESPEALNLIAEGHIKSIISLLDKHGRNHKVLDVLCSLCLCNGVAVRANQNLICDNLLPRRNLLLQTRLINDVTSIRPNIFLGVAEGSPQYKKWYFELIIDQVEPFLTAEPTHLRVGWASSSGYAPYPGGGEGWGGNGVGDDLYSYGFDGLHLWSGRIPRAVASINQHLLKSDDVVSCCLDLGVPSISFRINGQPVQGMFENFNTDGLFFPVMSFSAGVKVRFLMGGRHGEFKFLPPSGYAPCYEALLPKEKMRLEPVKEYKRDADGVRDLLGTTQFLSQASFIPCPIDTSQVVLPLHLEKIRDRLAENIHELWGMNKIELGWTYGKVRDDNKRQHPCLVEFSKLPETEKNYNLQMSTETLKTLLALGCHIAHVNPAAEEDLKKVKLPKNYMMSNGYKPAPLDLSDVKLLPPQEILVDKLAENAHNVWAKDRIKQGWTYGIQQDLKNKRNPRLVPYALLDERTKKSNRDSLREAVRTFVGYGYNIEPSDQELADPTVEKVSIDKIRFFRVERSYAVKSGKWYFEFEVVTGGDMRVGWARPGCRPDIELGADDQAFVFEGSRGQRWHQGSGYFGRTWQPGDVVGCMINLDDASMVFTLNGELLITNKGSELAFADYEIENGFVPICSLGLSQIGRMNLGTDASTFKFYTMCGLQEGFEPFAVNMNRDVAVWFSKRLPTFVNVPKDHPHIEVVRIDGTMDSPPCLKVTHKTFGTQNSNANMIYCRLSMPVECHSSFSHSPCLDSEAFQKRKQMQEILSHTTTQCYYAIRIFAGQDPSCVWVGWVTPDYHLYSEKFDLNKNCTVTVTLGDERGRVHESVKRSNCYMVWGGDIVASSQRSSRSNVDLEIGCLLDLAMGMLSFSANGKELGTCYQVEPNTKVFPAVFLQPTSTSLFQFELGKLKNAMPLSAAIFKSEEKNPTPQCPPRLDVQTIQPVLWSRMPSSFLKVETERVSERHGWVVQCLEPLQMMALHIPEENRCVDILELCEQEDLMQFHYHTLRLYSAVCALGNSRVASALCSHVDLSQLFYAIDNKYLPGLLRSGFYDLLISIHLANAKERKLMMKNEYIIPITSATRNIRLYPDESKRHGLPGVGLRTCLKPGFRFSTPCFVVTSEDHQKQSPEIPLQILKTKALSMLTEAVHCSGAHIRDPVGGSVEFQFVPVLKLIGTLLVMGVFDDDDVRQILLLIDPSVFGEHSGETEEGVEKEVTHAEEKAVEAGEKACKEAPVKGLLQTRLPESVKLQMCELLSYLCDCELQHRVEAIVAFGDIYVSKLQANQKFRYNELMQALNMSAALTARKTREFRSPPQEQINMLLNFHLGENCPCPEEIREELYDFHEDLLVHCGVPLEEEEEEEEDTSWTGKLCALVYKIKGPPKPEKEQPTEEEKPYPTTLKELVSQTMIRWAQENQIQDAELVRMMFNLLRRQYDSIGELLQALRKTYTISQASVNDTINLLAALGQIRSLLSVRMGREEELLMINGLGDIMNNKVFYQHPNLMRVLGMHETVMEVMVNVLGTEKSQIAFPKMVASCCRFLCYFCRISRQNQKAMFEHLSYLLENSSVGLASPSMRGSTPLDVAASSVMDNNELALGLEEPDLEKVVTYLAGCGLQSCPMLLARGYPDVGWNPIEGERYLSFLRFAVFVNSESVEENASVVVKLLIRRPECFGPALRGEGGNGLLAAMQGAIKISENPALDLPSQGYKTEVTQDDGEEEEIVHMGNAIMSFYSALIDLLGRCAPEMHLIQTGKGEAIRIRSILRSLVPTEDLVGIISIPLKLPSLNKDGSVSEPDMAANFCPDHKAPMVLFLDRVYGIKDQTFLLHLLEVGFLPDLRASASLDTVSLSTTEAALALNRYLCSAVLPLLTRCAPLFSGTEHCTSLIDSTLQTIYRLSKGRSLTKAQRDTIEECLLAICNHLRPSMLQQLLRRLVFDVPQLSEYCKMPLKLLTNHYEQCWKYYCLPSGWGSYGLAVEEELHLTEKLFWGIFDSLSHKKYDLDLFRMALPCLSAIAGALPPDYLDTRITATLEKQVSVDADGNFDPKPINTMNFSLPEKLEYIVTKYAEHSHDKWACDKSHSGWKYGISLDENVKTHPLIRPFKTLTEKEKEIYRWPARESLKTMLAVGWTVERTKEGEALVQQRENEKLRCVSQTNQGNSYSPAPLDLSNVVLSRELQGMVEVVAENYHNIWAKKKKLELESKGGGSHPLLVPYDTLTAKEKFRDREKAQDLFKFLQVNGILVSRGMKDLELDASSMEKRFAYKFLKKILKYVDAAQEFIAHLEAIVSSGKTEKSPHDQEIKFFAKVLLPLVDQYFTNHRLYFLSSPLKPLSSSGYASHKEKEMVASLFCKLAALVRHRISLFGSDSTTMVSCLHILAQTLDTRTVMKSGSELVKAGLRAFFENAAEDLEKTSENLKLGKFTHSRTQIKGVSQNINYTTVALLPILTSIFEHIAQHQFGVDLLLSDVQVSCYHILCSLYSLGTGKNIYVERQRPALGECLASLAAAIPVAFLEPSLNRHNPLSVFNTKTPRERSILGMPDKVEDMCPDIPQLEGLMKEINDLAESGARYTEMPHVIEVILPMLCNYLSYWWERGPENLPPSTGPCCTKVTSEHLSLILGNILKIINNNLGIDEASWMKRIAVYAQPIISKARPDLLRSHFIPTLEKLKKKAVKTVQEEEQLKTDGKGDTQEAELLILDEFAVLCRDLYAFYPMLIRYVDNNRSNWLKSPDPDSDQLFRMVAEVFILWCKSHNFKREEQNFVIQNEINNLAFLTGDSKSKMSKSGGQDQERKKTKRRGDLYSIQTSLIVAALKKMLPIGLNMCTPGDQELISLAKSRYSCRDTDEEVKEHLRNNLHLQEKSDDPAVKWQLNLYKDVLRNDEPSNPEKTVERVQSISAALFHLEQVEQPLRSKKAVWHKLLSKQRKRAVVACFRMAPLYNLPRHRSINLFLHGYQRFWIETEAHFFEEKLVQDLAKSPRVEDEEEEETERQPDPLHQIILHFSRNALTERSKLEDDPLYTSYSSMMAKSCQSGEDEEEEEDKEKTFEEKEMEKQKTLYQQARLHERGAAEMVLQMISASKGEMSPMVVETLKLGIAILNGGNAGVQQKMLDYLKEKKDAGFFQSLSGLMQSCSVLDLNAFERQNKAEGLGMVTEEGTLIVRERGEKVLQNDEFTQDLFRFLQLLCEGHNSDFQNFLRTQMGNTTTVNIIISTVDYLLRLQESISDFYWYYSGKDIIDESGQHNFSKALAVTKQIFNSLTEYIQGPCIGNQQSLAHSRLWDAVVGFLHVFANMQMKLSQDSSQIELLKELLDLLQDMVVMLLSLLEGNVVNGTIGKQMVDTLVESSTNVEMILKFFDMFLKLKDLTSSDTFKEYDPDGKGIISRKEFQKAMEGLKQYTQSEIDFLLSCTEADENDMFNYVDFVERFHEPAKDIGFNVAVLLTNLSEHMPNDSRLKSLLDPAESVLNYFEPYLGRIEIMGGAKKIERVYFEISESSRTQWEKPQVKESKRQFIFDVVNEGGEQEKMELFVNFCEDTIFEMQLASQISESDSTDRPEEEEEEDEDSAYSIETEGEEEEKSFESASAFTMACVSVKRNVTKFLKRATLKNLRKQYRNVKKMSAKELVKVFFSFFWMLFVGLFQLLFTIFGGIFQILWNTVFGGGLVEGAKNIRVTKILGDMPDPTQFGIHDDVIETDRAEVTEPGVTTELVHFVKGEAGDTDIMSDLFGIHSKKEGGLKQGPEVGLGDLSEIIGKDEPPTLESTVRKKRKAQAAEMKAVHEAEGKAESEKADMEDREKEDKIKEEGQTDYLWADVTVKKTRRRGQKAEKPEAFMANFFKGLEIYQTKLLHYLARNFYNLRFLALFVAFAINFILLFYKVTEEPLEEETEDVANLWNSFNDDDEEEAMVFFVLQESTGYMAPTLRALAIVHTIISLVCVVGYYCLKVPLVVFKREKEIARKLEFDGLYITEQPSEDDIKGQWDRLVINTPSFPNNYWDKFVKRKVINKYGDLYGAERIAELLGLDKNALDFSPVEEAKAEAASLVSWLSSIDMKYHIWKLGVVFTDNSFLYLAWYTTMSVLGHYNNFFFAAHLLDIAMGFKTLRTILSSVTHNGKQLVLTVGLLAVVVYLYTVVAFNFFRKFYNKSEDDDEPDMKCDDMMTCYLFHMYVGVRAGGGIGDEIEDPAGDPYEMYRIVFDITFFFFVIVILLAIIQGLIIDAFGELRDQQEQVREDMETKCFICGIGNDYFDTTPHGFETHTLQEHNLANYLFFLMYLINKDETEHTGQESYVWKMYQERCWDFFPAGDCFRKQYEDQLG
Data set [2] concerns Musca domestica. The data set can be described thus: Toxicity against SCR-susceptible Musca domestica (house fly) assessed as mortality compound administered by intrathoracic injection 1 to 2 hr after piperonyl butoxide treatment measured 24 hr post compound treatment relative to ryanodine. It counts as functional.
Data set [3] relates to Musca domestica. The data set is described as follows: Toxicity against SCR-susceptible Musca domestica (house fly) assessed as immobility compound administered by intrathoracic injection 1 to 2 hr after piperonyl butoxide treatment measured 4 hr post compound treatment relative to ryanodine. It counts as functional. Put shortly: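 Adult female flies pretreated with piperonyl butoxide (5 μg in 0.5 μL acetone, ventral abdomen); 1-2 h later, 0.22 μL ryanoid in DMSO injected into the thorax. Knockdown scored at 4 h and KD50 derived. Ten flies per dose, 1.50-2-fold dose steps, two or more experiments (or single determinations where estimated).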

Data set [4] deals with Ryanodine receptor 3 (Mus musculus) (UniProt A2AGL3). The data set is described as follows: Binding affinity to ryanodine receptor in Mus musculus albino Swiss-Webster (mouse) brain relative to ryanodine.
Sequence of Ryanodine receptor 3 (Mus musculus) (A2AGL3 whole entry): as above
Data set [5] addresses Ryanodine receptor 1 (Oryctolagus cuniculus) (UniProt P11716). The data set is described as follows: Displacement of [3H]ryanodine from Ca2+-ryanodine receptor in Oryctolagus cuniculus (rabbit) skeletal muscle sarcoplasmic reticulum after 1 hr by competitive inhibition assay in presence of ATP relative to ryanodine. Put shortly: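 Unlabeled ryanoid introduced in DMSO (1% final) before incubation. Filtration, washes in 150 mM KCl/10 mM Hepes pH 7.4. Nonspecific binding: 10 μM dehydroryanodine. IC50 from LIGAND; duplicate experiments.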
On the technique in general: Loss of bound radioactivity is the signal in a displacement assay; it reports binding, not function.

The target is the same in data set [6]. The data set can be described thus: Displacement of [3H]ryanodine from Ca2+-ryanodine receptor in Oryctolagus cuniculus (rabbit) skeletal muscle sarcoplasmic reticulum after 2 hr by competitive inhibition assay relative to ryanodine. Put shortly:
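No ATP. […] Ryanoid given in DMSO (1% final). Glass-fiber filtration; three washes with ice-cold buffer a using Tris HCl instead of Hepes. Nonspecific binding with 10 μM dehydroryanodine. IC50 calculated by LIGAND; duplicate experiments.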

On to `CC(C)[C@@]1(O)[C@@H](OC(=O)c2ccc[nH]2)[C@@]2(O)[C@@]3(C)C[C@]4(O)O[C@@]5([C@H](O)[C@@H](C)CC[C@]35O)[C@@]2(O)[C@@]14C` [RYANODINE], for which the LD50 in data set [1] was 0.49 mg/kg. In addition, the negative-log IC50 (pIC50) at Ryanodine receptor 3 is 8.48.
For the molecule `CC(C)[C@@]1(O)[C@@H](OC(=O)c2ccc[nH]2)[C@]2(O)O[C@H]3[C@]45O[C@@](O)(C[C@@]2(C)[C@@]4(O)CC[C@H](C)[C@H]5O)[C@]31C`, the Ratio is 120 in the data set with Musca domestica [2]; 270 with Musca domestica [3]; 54 in data set [4]; 64 in data set [5]; 62 in data set [6]. For the same molecule, in data set [1], the median lethal dose (LD50) stood at 0.15 mg/kg.
Regarding `CC(C)[C@@]1(O)[C@@H](OC(=O)c2ccc[nH]2)C(=O)[C@@]2(C)C[C@]3(O)O[C@]4(/C(=N\O)[C@]13C)[C@H](O)[C@@H](C)CC[C@@]42O`, the Ratio is 30 in the data set with Musca domestica [2]; 8 in the data set with Musca domestica [3]; 1.9 in data set [4]; 3.1 in data set [5]; 1.7 in data set [6].
The corresponding values for `C=C1CC[C@@]2(O)[C@]3(O[C@@]4(O)C[C@]2(C)C(=O)[C@H](OC(=O)c2ccc[nH]2)[C@](O)(C(C)C)[C@@]4(C)C3=O)[C@@H]1O` [4,12-SECO-4,12-DIOXODEHYDRORYANODIN] are 4, 4, 1.1, 0.97 and 0.79.

For orientation: LD50 means the dose expected to kill half of the subjects tested. A higher LD50 goes with a less toxic substance. As a reminder, the pIC50 is the IC50 on a negative log10 scale, so that one unit is a factor of ten. A low value points to a high IC50.
